Consider one compound from ChEMBL document CHEMBL3244396, “Synthesis and antileukemic activity of 5-substituted 2,3-dihydro-6,7-bis(hydroxymethyl)-1H-pyrrolizine diesters” (J Med Chem, 1977).

In brackets after ≈: the same amount, converted by molar mass.

Data set [1] deals with L1210. Kind of data set: Antileukemic activity against mouse L1210 cells allografted in female CDF1 mouse assessed as change in body weight at 200 mg/kg, ip administered daily for 9 days as Klucel suspension starting 24 hrs after tumor inoculation. The data set is classed as functional. The conditions noted are these: route intraperitoneal. The procedure, abridged:
(§1)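 Ascitic fluid carrying L1210 cells was inoculated ip. Compound was given ip as a Klucel (hydroxypropylcellulose) suspension in nine daily doses, starting 24 h after inoculation. Body-weight difference (treated minus control) was recorded on day 5. Survival was scored as %T/C of mean survival time.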

Data set [2] relates to L1210. Kind of data set: Antileukemic activity against mouse L1210 cells allografted in male CDF1 mouse assessed as change in body weight at 100 mg/kg, ip administered daily for 9 days as Klucel suspension starting 24 hrs after tumor inoculation. Format: functional. As to conditions: route intraperitoneal. The procedure, abridged: as §1
Data set [3] concerns L1210. Kind of data set: Antileukemic activity against mouse L1210 cells allografted in male CDF1 mouse assessed as host mean survival time at 100 mg/kg, ip administered daily for 9 days as Klucel suspension starting 24 hrs after tumor inoculation relative to control. The data set is classed as functional. As to conditions: route intraperitoneal. The procedure, abridged: (§2)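 L1210 leukemia given as an ascitic fluid cell inoculum, ip, to mice of the strain and sex in each line. Test material was given ip for nine daily doses starting 24 h after inoculation, in a Klucel (hydroxypropylcellulose) suspension. Read-out is mean survival time as %T/C versus controls, with >125 taken as significant.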

The subject of data set [4] is L1210. Kind of data set: Antileukemic activity against mouse L1210 cells allografted in female CDF1 mouse assessed as host mean survival time at 50 mg/kg, ip administered daily for 9 days as Klucel suspension starting 24 hrs after tumor inoculation relative to control. The data set is classed as functional. The conditions noted are these: route intraperitoneal. The procedure, abridged:
as §2

The test system of data set [5] is Mus musculus. Kind of data set: Toxicity in female CDF1 mouse allografted with mouse L1210 cells assessed as animal survival at 50 mg/kg, ip administered daily for 9 days as Klucel suspension starting 24 hrs after tumor inoculation measured on fifth day. The data set is classed as organism-based. More on the design: dose 50 mg/kg, route intraperitoneal. As to conditions: in vivo. In a few lines:
(§3)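 L1210 leukemia passaged as ascitic fluid and inoculated ip. Test agent given ip as a Klucel (hydroxypropylcellulose) suspension, nine daily doses starting 24 h after tumor inoculation. Acute toxicity read as toxicity-day survivors per group (out of 6), recorded on day 5. Animal weight difference T − C was also recorded. Follows NCI screening protocols.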

In data set [6] the test system is L1210. Kind of data set: Antileukemic activity against mouse L1210 cells allografted in male CDF1 mouse assessed as host mean survival time at 50 mg/kg, ip administered daily for 9 days as Klucel suspension starting 24 hrs after tumor inoculation relative to control. Format: functional. The conditions noted are these: route intraperitoneal. The procedure, abridged: as §2

In data set [7] the test system is L1210. Kind of data set: Antileukemic activity against mouse L1210 cells allografted in female CDF1 mouse assessed as change in body weight at 400 mg/kg, ip administered daily for 9 days as Klucel suspension starting 24 hrs after tumor inoculation. Format: functional. The conditions noted are these: route intraperitoneal. The procedure, abridged: as §1
Data set [8] deals with Mus musculus. Kind of data set: Toxicity in male CDF1 mouse allografted with mouse L1210 cells assessed as animal survival at 50 mg/kg, ip administered daily for 9 days as Klucel suspension starting 24 hrs after tumor inoculation measured on fifth day. More on the design: dose 50 mg/kg, route intraperitoneal. The conditions noted are these: in vivo. Format: organism-based. The procedure, abridged: as §3

Data set [9] concerns Mus musculus. Kind of data set: Toxicity in male CDF1 mouse allografted with mouse L1210 cells assessed as animal survival at 100 mg/kg, ip administered daily for 9 days as Klucel suspension starting 24 hrs after tumor inoculation measured on fifth day. Format: organism-based. The conditions noted are these: in vivo. Also on record: dose 100 mg/kg, route intraperitoneal. In a few lines:
as §3

The subject of data set [10] is Mus musculus. Kind of data set: Toxicity in male CDF1 mouse allografted with mouse L1210 cells assessed as animal survival at 200 mg/kg, ip administered daily for 9 days as Klucel suspension starting 24 hrs after tumor inoculation measured on fifth day. The data set is classed as organism-based. Also on record: dose 200 mg/kg, route intraperitoneal. The conditions noted are these: in vivo. The procedure, abridged: as §3

In data set [11] the test system is L1210. Kind of data set: Antileukemic activity against mouse L1210 cells allografted in female CDF1 mouse assessed as host mean survival time at 100 mg/kg, ip administered daily for 9 days as Klucel suspension starting 24 hrs after tumor inoculation relative to control. The data set is classed as functional. The conditions noted are these: route intraperitoneal. In a few lines: as §2

The test system of data set [12] is L1210. Kind of data set: Antileukemic activity against mouse L1210 cells allografted in female CDF1 mouse assessed as change in body weight at 50 mg/kg, ip administered daily for 9 days as Klucel suspension starting 24 hrs after tumor inoculation. As to conditions: route intraperitoneal. Format: functional. The procedure, abridged: as §1
Data set [13] concerns L1210. Kind of data set: Antileukemic activity against mouse L1210 cells allografted in female CDF1 mouse assessed as host mean survival time at 200 mg/kg, ip administered daily for 9 days as Klucel suspension starting 24 hrs after tumor inoculation relative to control. Format: functional. As to conditions: route intraperitoneal. In a few lines:
as §2

Data set [14] can be described thus: Cytotoxicity against human 9KB cells treated as ethanol solution. The data set is classed as functional. As to conditions: read-out: ED50 (the source's name). In a few lines: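 Compound applied as an ethanol solution; activity read out as ED50 under the general screening protocol.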
Data set [15] deals with L1210. Kind of data set: Antileukemic activity against mouse L1210 cells allografted in female CDF1 mouse assessed as change in body weight at 100 mg/kg, ip administered daily for 9 days as Klucel suspension starting 24 hrs after tumor inoculation. The data set is classed as functional. As to conditions: route intraperitoneal. The procedure, abridged:
as §1

Data set [16] deals with L1210. Kind of data set: Antileukemic activity against mouse L1210 cells allografted in male CDF1 mouse assessed as change in body weight at 200 mg/kg, ip administered daily for 9 days as Klucel suspension starting 24 hrs after tumor inoculation. Format: functional. As to conditions: route intraperitoneal. The procedure, abridged:
as §1

In data set [17] the test system is L1210. Kind of data set: Antileukemic activity against mouse L1210 cells allografted in male CDF1 mouse assessed as host mean survival time at 200 mg/kg, ip administered daily for 9 days as Klucel suspension starting 24 hrs after tumor inoculation relative to control. Format: functional. The conditions noted are these: route intraperitoneal. In a few lines: as §2

The test system of data set [18] is Mus musculus. Kind of data set: Toxicity in female CDF1 mouse allografted with mouse L1210 cells assessed as animal survival at 400 mg/kg, ip administered daily for 9 days as Klucel suspension starting 24 hrs after tumor inoculation measured on fifth day. The data set is classed as organism-based. More on the design: dose 400 mg/kg, route intraperitoneal. As to conditions: in vivo. The procedure, abridged: as §3

Data set [19] concerns L1210. Kind of data set: Antileukemic activity against mouse L1210 cells allografted in male CDF1 mouse assessed as change in body weight at 50 mg/kg, ip administered daily for 9 days as Klucel suspension starting 24 hrs after tumor inoculation. The data set is classed as functional. The conditions noted are these: route intraperitoneal. The procedure, abridged:
as §1

For `COc1ccc(-c2c(COC(C)=O)c(COC(C)=O)c3n2CCC3)cc1`, the Activity is -2.5 g in data set [1]; -7.2 g in data set [2]; “Non-toxic” in [5]; -0.1 g in [7]; “Non-toxic” in [8]; “Non-toxic” in data set [9]. For the same compound, the Activity entry in [10] is “Non-toxic”; in data set [12] it was -1 g; in [15] it was -2.5 g; in data set [16] it was -5.2 g; in data set [18] it was “Toxic”; in [19], -2.9 g. Also, the T/C (in general, the ratio of treated to control) is 78% in data set [3]; 77% in data set [4]; 113% in data set [6]; 65% in data set [11]; 65% in [13]; 130% in data set [17]. Further, the EC50 in data set [14] stood at 2.5 µg/mL (≈ 6.99 µM).
